10 compounds from ChEMBL document CHEMBL4145444, “Investigating the structure-activity relationships of N'-[(5-nitrofuran-2-yl) methylene] substituted hydrazides against Trypanosoma cruzi to design novel active compounds” (Eur J Med Chem, 2018) can be followed below.

The source made the active and inactive calls. The calls are words filed in the database; no cut-off is given here. Bounds are passed on as bounds.

The nature of series [1]: Cytotoxicity against human U2OS cells assessed as reduction in cell viability. The format is cell-based.
Series [2] is described as follows: Selectivity index, ratio of CC50 for cytotoxicity against human U2OS cells to IC50 for Trypanosoma cruzi Y Tc2 amastigotes infected in human U2OS cells. It is filed as toxicity, cell-based. The settings on record: read-out: Ratio CC50/IC50. The method, boiled down:
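Ratio of U2OS CC50 to Y-strain amastigote IC50, both from the same 72 h Draq5-stained HCS assay in infected U2OS cells (2-fold series up to 200 μM, 1% DMSO).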

In series [3] the test system is Trypanosoma cruzi. Kind of series: Antitrypanosomal activity against Trypanosoma cruzi Y Tc2 amastigotes infected in human U2OS cells up to 200 uM after 72 hrs by Draq5 staining based HCS analysis relative to control. It is filed as functional. The method in brief:
(§1)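 U2OS cells (700/well, high-glucose DME, 10% FBS) seeded and incubated 24 h. Then infected with 2,800 Y-strain trypomastigotes harvested from LLC-MK2 cells. On day 3, 14-point 2-fold dilutions added, top 200 μM, 1% DMSO, 72 h. Fixed in 4% PFA, Draq5 stained, imaged at 20x. Infection ratio normalized to DMSO-mock infected and uninfected controls. IC50 by sigmoidal variable-slope fit. Doublets, duplicate experiments.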

Series [4] has as its system Trypanosoma cruzi. Briefly: Antitrypanosomal activity against Trypanosoma cruzi Colombiana Tc1 trypamastigotes infected in monkey LLC-MK2 cells assessed as inhibition of parasite viability by measuring motility at 1 uM after 20 hrs by light microscopic method relative to control. The format is functional. The settings on record: LLC-MK2, 20 h. The method, boiled down:
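Colombiana trypomastigotes, centrifuged at 7,000 rpm at 4 °C, resuspended at 10^6/mL in DME with 2% FCS. Exposed to 1 μM compound, 0.5% DMSO final, 20 h at 37 °C, 5% CO2. Viability judged by motility under light microscope. Live parasites counted in a Neubauer chamber. % inhibition relative to drug-free control. Two independent experiments.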

For series [5], the system named is Trypanosoma cruzi. Briefly: Antitrypanosomal activity Trypanosoma cruzi Y Tc2 epimastigotes measured after 72 hrs. The format is functional, organism-based. The settings on record: for IC50: Trypanosoma cruzi, Y, 72 h. The method, boiled down:
(§2)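 Exponentially growing epimastigotes (1.0*10^7 parasites/mL) cultured in LIT-FCS medium with compound from 0.4 to 300.0 µM, added from DMSO stock (DMSO ≤1.0%), 72 h at 28 °C. Viable parasites read by absorbance at 562 nm. PGI computed against untreated culture after subtracting compound/medium blanks. IC50 from sigmoid dose-response fit using at least six concentrations. Triplicates, at least two independent experiments.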

In series [6] the test system is Trypanosoma cruzi. Briefly: Antitrypanosomal activity Trypanosoma cruzi Bug 2149 cl10 Tc5 epimastigotes measured after 72 hrs. Conditions: for IC50: Trypanosoma cruzi, Bug 2149 cl10, CL1-0, 72 h. It is filed as functional, organism-based. The method in brief:
(§3)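 Exponentially growing epimastigotes (1.0*10^7 parasites/mL) cultured in LIT-FCS medium with compound from 0.4 to 300.0 µM, added from DMSO stock (DMSO ≤1.0%), 72 h at 28 °C. PGI computed against untreated culture after subtracting compound/medium blanks. IC50 from sigmoid dose-response fit using at least six concentrations. Triplicates, at least two independent experiments.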

Series [7] relates to Trypanosoma cruzi. Kind of series: Antitrypanosomal activity against Trypanosoma cruzi Y Tc2 amastigotes infected in human U2OS cells after 72 hrs by Draq5 staining based HCS analysis. It is filed as functional, organism-based. The method, boiled down:
as §1

For series [8], the system named is Trypanosoma cruzi. Kind of series: Antitrypanosomal activity against Trypanosoma cruzi Silvio X10 cl1 Tc1 epimastigotes measured after 72 hrs. The format is functional, organism-based. Conditions: for IC50: Trypanosoma cruzi, Silvio X10 cl1, 72 h. The method, boiled down:
as §3

In series [9] the test system is Trypanosoma cruzi. Kind of series: Antitrypanosomal activity against Trypanosoma cruzi Colombiana Tc1 epimastigotes measured after 72 hrs. It is filed as functional, organism-based. Conditions: for IC50: Trypanosoma cruzi, Colombiana, 72 h. The method, boiled down: as §2
Series [10] has as its system Trypanosoma cruzi. Briefly: Potency index, ratio of benznidazole IC50 to compound IC50 for antitrypanosomal activity against Trypanosoma cruzi Y Tc2 amastigotes infected in human U2OS cells. It is filed as functional.
In series [11] the test system is Trypanosoma cruzi. Kind of series: Potency index, ratio of benznidazole IC50 to compound IC50 for antitrypanosomal activity against Trypanosoma cruzi Colombiana Tc1 epimastigotes. It is filed as functional.
Series [12] deals with Trypanosoma cruzi. Briefly: Antitrypanosomal activity against Trypanosoma cruzi Y Tc2 amastigotes infected in human U2OS cells at 0.39 uM after 72 hrs by Draq5 staining based HCS analysis. The format is functional, organism-based.
For the next series, the system named is U2OS. Briefly: Cytotoxicity against human U2OS cells assessed as effect on cell morphology at 1.56 uM after 72 hrs by HCS analysis. It is filed as cell-based.
Series [13] relates to Trypanosoma cruzi. Briefly: Antitrypanosomal activity against Trypanosoma cruzi Y Tc2 amastigotes infected in human U2OS cells at 1.56 uM after 72 hrs by Draq5 staining based HCS analysis. The format is functional, organism-based.

`CCCCCC1CCC(C(=O)N/N=C/c2ccc([N+](=O)[O-])o2)CC1` (stereo not drawn): in [1], the CC50 (in general, the concentration at which the toxic effect on the cells reaches its halfway point) is greater than 200 µM. The selectivity ratio in [2] was greater than 120. Moreover, the Emax (commonly the size of the effect at its maximum, as opposed to the concentration needed) in the series on Trypanosoma cruzi [3] was 103%. In addition, the inhibition (as a rule, the change of the read-out against control, counted positive when it falls) at 1 µM in the series on Trypanosoma cruzi [4] was 98.5%. Moreover, the log1/IC50 with Trypanosoma cruzi [5] is recorded as 5.6; in the series on Trypanosoma cruzi [6], 5.9; with Trypanosoma cruzi [8], 5.64; with Trypanosoma cruzi [9], 5.83. Besides, the IC50 (as a rule, the point on the concentration scale where inhibition reaches its midpoint) in the series on Trypanosoma cruzi [5] worked out at 2.5 µM; in the series with Trypanosoma cruzi [6], 1.27 µM; in the series with Trypanosoma cruzi [7], 1.66 µM; in the series with Trypanosoma cruzi [8] it was 2.3 µM; with Trypanosoma cruzi [9] it was 1.47 µM.

As for `CCCCCc1ccc(C(=O)N/N=C/c2ccc([N+](=O)[O-])o2)cc1`, the CC50 in [1] was greater than 200 µM. In addition, the selectivity ratio in [2] was greater than 208. In addition, the Emax with Trypanosoma cruzi [3] is 104%. Further, the inhibition at 1 µM in the series on Trypanosoma cruzi [4] stood at 98.5%. For the same compound, the log1/IC50 worked out at 5.59 with Trypanosoma cruzi [5], 5.7 with Trypanosoma cruzi [6], 5.42 in the series with Trypanosoma cruzi [8] and 5.75 with Trypanosoma cruzi [9]. Moreover, the IC50 came to 2.55 µM in the series on Trypanosoma cruzi [5]; 1.99 µM in the series on Trypanosoma cruzi [6]; 0.96 µM in the series with Trypanosoma cruzi [7]; 3.77 µM in the series on Trypanosoma cruzi [8]; 1.76 µM in the series with Trypanosoma cruzi [9]. Further, the “Ratio IC50” value in the series with Trypanosoma cruzi [10] is given as 70.

As for `CCOC(=O)N/N=C/c1ccc([N+](=O)[O-])o1`, the log1/IC50 with Trypanosoma cruzi [5] was found to be 5.03; in the series with Trypanosoma cruzi [6], 5.16; in the series on Trypanosoma cruzi [8] it was 4.95; with Trypanosoma cruzi [9], 5.15. Further, the IC50 was 9.28 µM in the series on Trypanosoma cruzi [5], 6.92 µM in the series on Trypanosoma cruzi [6], 11.3 µM in the series with Trypanosoma cruzi [8] and 7.07 µM with Trypanosoma cruzi [9]. Besides, in the series with Trypanosoma cruzi [11], the “Ratio IC50” value was 25 - 30.

As for `CCCCCCCOc1ccc(C(=O)N/N=C/c2ccc([N+](=O)[O-])o2)cc1`, the CC50 in series [1] was greater than 200 µM. Moreover, the selectivity ratio in series [2] is greater than 227. Besides, in the series with Trypanosoma cruzi [3], the Emax came to 98.3%. Further, the inhibition at 1 µM in the series with Trypanosoma cruzi [4] was 98.5%. Moreover, the log1/IC50 was 5.83 with Trypanosoma cruzi [5], 6.07 with Trypanosoma cruzi [6], 5.7 in the series on Trypanosoma cruzi [8] and 5.96 in the series with Trypanosoma cruzi [9]. Also, the IC50 in the series on Trypanosoma cruzi [5] turned out to be 1.47 µM; in the series on Trypanosoma cruzi [6] it was 0.85 µM; with Trypanosoma cruzi [7], 0.88 µM; in the series with Trypanosoma cruzi [8], 1.99 µM; in the series on Trypanosoma cruzi [9], 1.09 µM. In addition, in the series with Trypanosoma cruzi [10], the “Ratio IC50” value was determined as 70.

As to `O=C(N/N=C/c1ccc([N+](=O)[O-])o1)c1ccc(-c2ccccc2)cc1`, the CC50 in series [1] was determined as 109 µM. Besides, the selectivity ratio in [2] is 154. For the same compound, in the series on Trypanosoma cruzi [3], the Emax came out at 97.8%. Further, the log1/IC50 in the series with Trypanosoma cruzi [5] was determined as 5.93; in the series on Trypanosoma cruzi [6] it was 5.74; in the series on Trypanosoma cruzi [8] it was 5.71; in the series with Trypanosoma cruzi [9], 5.51. Further, the IC50 with Trypanosoma cruzi [7] stood at 0.71 µM; in the series with Trypanosoma cruzi [9], 3.06 µM.

For the compound `CCCCCCCc1ccc(C(=O)N/N=C/c2ccc([N+](=O)[O-])o2)cc1`, the CC50 in series [1] is greater than 200 µM. Also, the result in the series with Trypanosoma cruzi [12] was inactive. Further, the selectivity ratio in series [2] is greater than 244. The Emax in the series on Trypanosoma cruzi [3] was 103%. Besides, the inhibition at 1 µM with Trypanosoma cruzi [4] came to 98.5%. Moreover, the log1/IC50 in the series with Trypanosoma cruzi [5] turned out to be 5.86; in the series on Trypanosoma cruzi [6], 6.17; in the series on Trypanosoma cruzi [8], 5.7; in the series with Trypanosoma cruzi [9], 5.98. For the same compound, the IC50 in the series on Trypanosoma cruzi [5] was determined as 1.37 µM; in the series with Trypanosoma cruzi [6], 0.67 µM; with Trypanosoma cruzi [7] it was 0.82 µM; with Trypanosoma cruzi [8], 1.98 µM; with Trypanosoma cruzi [9] it was 1.05 µM. In addition, the Activity result with U2OS is “Non-Toxic”. In the series with Trypanosoma cruzi [10], the “Ratio IC50” value was found to be 70. The result in the series with Trypanosoma cruzi [13] was Active.

Take `CCCCOc1ccc(C(=O)N/N=C/c2ccc([N+](=O)[O-])o2)cc1`: in [1], the CC50 turned out to be 46.6 µM. The selectivity ratio in series [2] came to 31.9. In the series on Trypanosoma cruzi [3], this compound registered an Emax of 115%. Moreover, the log1/IC50 in the series with Trypanosoma cruzi [5] was 5.46; with Trypanosoma cruzi [6], 5.37; with Trypanosoma cruzi [8], 5.29; in the series with Trypanosoma cruzi [9], 5.54. The half-maximal inhibitory concentration (IC50) was found to be 1.46 µM in the series on Trypanosoma cruzi [7] and 2.86 µM in the series with Trypanosoma cruzi [9].

`O=C(N/N=C/c1ccc([N+](=O)[O-])o1)c1ccc(O)cc1` [NIFUROXAZIDE]: in [1], the CC50 worked out at 45.7 µM. Further, the selectivity ratio in [2] was 10.7. Further, the Emax with Trypanosoma cruzi [3] was 91.9%. Also, the log1/IC50 with Trypanosoma cruzi [5] amounted to 3.52; in the series on Trypanosoma cruzi [6], 3.52; in the series with Trypanosoma cruzi [8] it was 3.52; in the series on Trypanosoma cruzi [9], 3.73. Further, the IC50 worked out at 4.26 µM in the series on Trypanosoma cruzi [7] and 188 µM in the series on Trypanosoma cruzi [9].

As for `CCCCNc1ccc(C(=O)N/N=C/c2ccc([N+](=O)[O-])o2)cc1`, the CC50 in [1] is 12 µM. In addition, the selectivity ratio in series [2] worked out at 34.4. For the same compound, the Emax with Trypanosoma cruzi [3] was determined as 102%. The log1/IC50 with Trypanosoma cruzi [5] is on record as 5.47; in the series with Trypanosoma cruzi [6], 5.35; in the series on Trypanosoma cruzi [8] it was 5.36; in the series on Trypanosoma cruzi [9] it was 5.4. The IC50 in the series with Trypanosoma cruzi [7] came to 0.35 µM; with Trypanosoma cruzi [9], 3.94 µM.

Turning to `CC1CS(=O)(=O)CCN1/N=C/c1ccc([N+](=O)[O-])o1` (stereo not drawn) [NIFURTIMOX], the CC50 in series [1] worked out at 85.2 µM. Further, in series [2], the selectivity ratio was 16.4. In addition, the Emax in the series on Trypanosoma cruzi [3] came to 96.6%. For the same compound, in the series with Trypanosoma cruzi [4], the inhibition at 1 µM is 7.3%. In addition, the log1/IC50 is listed as 4.89 in the series with Trypanosoma cruzi [5], 5.14 in the series with Trypanosoma cruzi [6], 5.22 with Trypanosoma cruzi [8] and 5 in the series on Trypanosoma cruzi [9]. Besides, the IC50 in the series with Trypanosoma cruzi [7] turned out to be 5.18 µM; in the series with Trypanosoma cruzi [9], 9.93 µM.
